Data set [1] deals with LoVo. As to the kind of experiment: Antiproliferative activity against LoVo cells after 72 hrs by MTT assay. In kind it is functional, cell-based, Homo sapiens. The conditions noted are these: Homo sapiens, LoVo, 72 h. In a few lines:
(§1)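 Cells cultured with each compound for three days; growth then read by the MTT colorimetric assay and reported as IC50 (µM).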
Background: Tetrazolium dyes change colour on reduction, which living cells bring about.

Data set [2] is described as follows: Antiproliferative activity against Hs683 cells after 72 hrs by MTT assay. In kind it is functional, cell-based, Homo sapiens, Hs 683. Conditions: Homo sapiens, Hs 683, 72 h. In a few lines:
as §1

Data set [3] can be described thus: Antiproliferative activity against U373MG cells after 72 hrs by MTT assay. In kind it is functional, cell-based, Homo sapiens, U-373MG ATCC. Conditions: Homo sapiens, U373 MG, 72 h. An outline of the steps: as §1
Data set [4] concerns MCF7. Briefly: Antiproliferative activity against MCF7 cells after 72 hrs by MTT assay. In kind it is functional, cell-based, Homo sapiens. An outline of the steps:
as §1

Data set [5] is described as follows: Toxicity in ip dosed B6D2F1 mouse. In kind it is organism-based. Conditions: in vivo. An outline of the steps: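 Acute MTD was set by a single i.p. dose to groups of three healthy female B6D2F1 mice, at 2.5, 5, 10, 20, 40, 80 and 160 mg/kg. The MTD is the dose just below the lowest dose that killed at least one mouse.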
Data set [6] deals with A549. Briefly: Antiproliferative activity against A549 cells after 72 hrs by MTT assay. The data set is classed as functional, cell-based, Homo sapiens. Conditions: Homo sapiens, A549, 72 h. In a few lines:
as §1

Data set [7] concerns L1210. Briefly: Antitumor activity in L1210 cells xenografted B6D2F1 mouse at 20 mg/kg, ip relative to control. Conditions: route intraperitoneal. In kind it is functional. In a few lines:
(§2)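 Mice grafted with L1210 leukaemia cells on day 0, then dosed i.p. four times weekly on days 1-4 and 8-11. Five mice per group. Outcome is %T/C, the median survival of treated over control. Kruskal-Wallis test followed by Dunn comparisons against control.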

In data set [8] the test system is HCT-15. As to the kind of experiment: Antiproliferative activity against HCT15 cells after 72 hrs by MTT assay. In kind it is functional, cell-based, Homo sapiens. Conditions: Homo sapiens, HCT-15, 72 h. In a few lines:
as §1

For data set [9], the system named is L1210. As to the kind of experiment: Antitumor activity in L1210 cells xenografted B6D2F1 mouse at 40 mg/kg, ip relative to control. The conditions noted are these: route intraperitoneal. The data set is classed as functional. An outline of the steps:
as §2

The test system of data set [10] is L1210. Briefly: Antitumor activity in L1210 cells xenografted B6D2F1 mouse at 10 mg/kg, ip relative to control. The data set is classed as functional. The conditions noted are these: route intraperitoneal. In a few lines:
as §2

Data set [11] deals with DNA topoisomerase 2-alpha (Homo sapiens) (UniProt P11388). Briefly: Inhibition of human topoisomerase 2-mediated kinetoplast DNA […] at 50 uM. In a few lines: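 Topoisomerase II strand-passage activity by kDNA decatenation; compounds at 50 µM; catenated networks stay in wells, decatenated kDNA enters ethidium bromide-stained agarose gel; no-enzyme and no-drug reactions as controls.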

The target in data set [12] is T1, DNA topoisomerase 1 (Homo sapiens) (UniProt P11387).
T1 sequence (whole entry): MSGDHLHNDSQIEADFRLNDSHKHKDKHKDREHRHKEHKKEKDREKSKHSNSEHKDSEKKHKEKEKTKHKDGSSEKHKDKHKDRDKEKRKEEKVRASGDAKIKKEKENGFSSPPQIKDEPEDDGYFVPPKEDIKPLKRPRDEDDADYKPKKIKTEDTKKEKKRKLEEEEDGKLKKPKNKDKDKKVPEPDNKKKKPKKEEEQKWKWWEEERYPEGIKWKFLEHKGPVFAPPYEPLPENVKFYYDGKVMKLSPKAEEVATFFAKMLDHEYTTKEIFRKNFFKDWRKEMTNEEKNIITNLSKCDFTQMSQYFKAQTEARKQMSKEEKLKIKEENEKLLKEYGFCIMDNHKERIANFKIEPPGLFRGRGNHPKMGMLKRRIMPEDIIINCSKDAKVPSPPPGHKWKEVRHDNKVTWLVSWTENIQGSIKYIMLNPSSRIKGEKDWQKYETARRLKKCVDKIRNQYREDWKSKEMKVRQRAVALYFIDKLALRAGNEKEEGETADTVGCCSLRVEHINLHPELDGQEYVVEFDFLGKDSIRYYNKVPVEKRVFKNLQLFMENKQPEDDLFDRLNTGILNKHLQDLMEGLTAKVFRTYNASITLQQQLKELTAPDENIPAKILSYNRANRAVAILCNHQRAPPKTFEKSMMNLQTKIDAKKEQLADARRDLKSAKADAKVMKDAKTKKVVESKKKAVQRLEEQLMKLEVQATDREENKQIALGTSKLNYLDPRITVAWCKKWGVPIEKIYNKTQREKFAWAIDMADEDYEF
Briefly: Inhibition of human topoisomerase 1 by DNA unwinding test. In a few lines: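 DNA unwinding assay: relaxed pBR322 plasmid converted to supercoiled form in presence of topoisomerase I; compounds at final 4–32 µM (one up to 15–55 µM); ethidium bromide-stained agarose gels; UC50 taken as concentration shifting relaxed band to midpoint between supercoiled and relaxed states.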

The species entered for data set [13] is Homo sapiens. Briefly: Inhibition of human topoisomerase 2 at 50 uM by plasmid linearization assay.
Data set [14] concerns MCF7. As to the kind of experiment: Induction of apoptosis in human MCF7 cells assessed as p53 activation. The data set is classed as functional, cell-based. An outline of the steps:
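MCF-7 cells treated and p53 activation assessed by immunoblotting, with tubulin as loading control. Adriamycin (2.5 µM, 24 h) served as positive control.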

Each structure is given as a SMILES string. pIC50: −log10 of the molar value. Activity calls are given as the source filed them. The calls are words filed in the database; no cut-off is given here.

DNA topoisomerase 2-alpha (Homo sapiens), sequence (P11388 whole entry): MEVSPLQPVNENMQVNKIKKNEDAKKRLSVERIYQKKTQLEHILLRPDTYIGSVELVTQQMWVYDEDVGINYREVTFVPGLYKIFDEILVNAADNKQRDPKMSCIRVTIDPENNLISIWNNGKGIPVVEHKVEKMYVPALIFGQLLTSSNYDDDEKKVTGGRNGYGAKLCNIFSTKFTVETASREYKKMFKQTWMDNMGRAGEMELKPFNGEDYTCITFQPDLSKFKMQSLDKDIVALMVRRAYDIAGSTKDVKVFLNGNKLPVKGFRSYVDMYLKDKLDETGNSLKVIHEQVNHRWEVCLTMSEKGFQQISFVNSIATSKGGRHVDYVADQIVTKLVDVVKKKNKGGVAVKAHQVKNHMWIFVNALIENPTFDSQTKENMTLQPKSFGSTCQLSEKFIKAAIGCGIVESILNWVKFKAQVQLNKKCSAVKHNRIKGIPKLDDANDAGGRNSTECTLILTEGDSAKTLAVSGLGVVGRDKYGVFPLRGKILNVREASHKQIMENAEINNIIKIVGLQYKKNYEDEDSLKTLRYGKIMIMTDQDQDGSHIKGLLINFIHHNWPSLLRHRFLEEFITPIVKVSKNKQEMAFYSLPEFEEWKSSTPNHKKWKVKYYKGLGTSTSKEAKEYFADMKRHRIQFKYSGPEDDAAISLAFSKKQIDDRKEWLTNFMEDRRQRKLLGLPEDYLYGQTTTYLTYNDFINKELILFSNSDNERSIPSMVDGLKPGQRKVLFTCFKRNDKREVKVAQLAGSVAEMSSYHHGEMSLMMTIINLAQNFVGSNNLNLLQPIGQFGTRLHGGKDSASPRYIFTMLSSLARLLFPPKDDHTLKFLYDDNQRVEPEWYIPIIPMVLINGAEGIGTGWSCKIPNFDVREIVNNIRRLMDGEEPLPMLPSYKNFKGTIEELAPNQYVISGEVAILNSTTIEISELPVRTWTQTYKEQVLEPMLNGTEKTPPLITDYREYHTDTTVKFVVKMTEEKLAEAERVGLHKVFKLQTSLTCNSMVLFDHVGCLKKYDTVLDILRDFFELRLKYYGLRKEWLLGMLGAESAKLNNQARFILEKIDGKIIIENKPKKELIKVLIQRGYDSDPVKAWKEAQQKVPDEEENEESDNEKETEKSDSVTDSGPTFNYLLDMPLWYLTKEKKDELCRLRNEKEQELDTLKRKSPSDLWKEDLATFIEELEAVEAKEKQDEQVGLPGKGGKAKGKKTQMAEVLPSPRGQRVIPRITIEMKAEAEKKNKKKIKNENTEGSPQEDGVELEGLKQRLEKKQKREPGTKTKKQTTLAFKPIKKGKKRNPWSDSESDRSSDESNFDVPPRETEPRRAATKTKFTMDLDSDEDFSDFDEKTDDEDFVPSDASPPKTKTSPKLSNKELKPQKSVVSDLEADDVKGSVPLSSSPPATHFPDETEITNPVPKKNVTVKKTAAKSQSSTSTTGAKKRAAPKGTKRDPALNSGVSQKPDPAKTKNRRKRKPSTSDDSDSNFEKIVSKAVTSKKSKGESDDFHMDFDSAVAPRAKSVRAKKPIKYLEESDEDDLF

For `CN(C)CCN1C(=O)c2cccc3cc(NC(=O)NC(=O)CCl)cc(c23)C1=O`, the pIC50 was 5.54 in data set [1]; 5.52 in [2]; 5.48 in data set [3]; 5.31 in data set [4] (Homo sapiens, MCF7, 72 h); 5.39 in [6]; 5.35 in data set [8]. In [5], the MTD turned out to be 20 mg/kg. For the same compound, the Activity in data set [7] was determined as 147%.
Regarding `COC(=O)Nc1cc2c3c(cccc3c1)C(=O)N(CCN(C)C)C2=O`, the pIC50 in [1] was 5.39; in data set [2], 5.48; in data set [3] it was 5.38; in [4] (Homo sapiens, MCF7, 72 h) it was less than 5.00; in data set [6] it was 5.23; in data set [8], 5.14. The compound further came in with an MTD in [5] of 40 mg/kg. This compound displayed an Activity in data set [9] of 133%.
As for `CN(C)CCN1C(=O)c2cccc3cc(NC(=O)c4ccccc4)cc(c23)C1=O`, the pIC50 is 5.43 in data set [1]; 5.25 in data set [2]; 5.22 in [3]; less than 5.00 in data set [4] (Homo sapiens, MCF7, 72 h); 5.07 in data set [6]; 5.08 in data set [8]. Also, in data set [5], the MTD was determined as 40 mg/kg. Moreover, the Activity in data set [7] came to 167%.
Take `CN(C)CCN1C(=O)c2cccc3cc(NC(=O)Cc4ccc(Cl)cc4)cc(c23)C1=O`: the pIC50 is 5.32 in [1]; 5.15 in [2]; 5.24 in [3]; 5.32 in [4] (Homo sapiens, MCF7, 72 h); 5.33 in data set [6]; 5.26 in [8]. Further, the MTD in [5] was found to be 20 mg/kg. Besides, in data set [10], the Activity worked out at 200%.
For the compound `CCOC(=O)NC(=O)Nc1cc2c3c(cccc3c1)C(=O)N(CCN(C)C)C2=O`, the pIC50 is 5.11 in data set [1]; 5.44 in data set [2]; 5.39 in data set [3]; 5.20 in [4] (Homo sapiens, MCF7, 72 h); 5.31 in [6]; 5.36 in data set [8]. In [5], this compound registered an MTD of 80 mg/kg. The compound further came in with an Activity in [9] of 207%.
`CN(C)CCN1C(=O)c2cccc3cc(/N=C\c4cc(O)ccc4O)cc(c23)C1=O`: the result in data set [11], in data set [13] and in [14] was Active. This compound yielded a UC50 in data set [12] of 13 µM.
On to `CN(C)CCN1C(=O)c2cccc3cc(N)cc(c23)C1=O.Cl`, for which the pIC50 in data set [1] is 5.46; in [2], 5.33; in [3], 5.35; in [4] (mcf7), 5.05; in data set [6] it was 5.32; in [8], 5.06. In addition, in data set [10], the Activity is given as 120%.
For `CN(C)CCN1C(=O)c2cccc3cc(NC(=O)NCCCl)cc(c23)C1=O`, the pIC50 in data set [1] is 5.74; in data set [2] it was 5.34; in data set [3], 6.00; in data set [4] (Homo sapiens, MCF7, 72 h), 5.41; in data set [6], 5.52; in [8], 5.25. In data set [5], the MTD is more than 80 mg/kg. For the same compound, the Activity in data set [7] is reported as 156%.

Usually pIC50 stands for the IC50 on a negative log10 scale, so that one unit is a factor of ten.
